From ChEMBL document CHEMBL1125291, “New 8-(trifluoromethyl)-substituted quinolones. The benefits of the 8-fluoro group with reduced phototoxic risk” (1992) come the findings set out here.

The term MIC denotes the smallest concentration in the dilution series that meets the test's criterion for growth inhibition. In general, MTD refers to the largest dose that counted as tolerated.

Converted amounts (≈) assume the structure as drawn. A value given as a limit tells only on which side of the number the result lay.

For one test, the species on record is Mus musculus. In words: Dose which has no effect to induce phototoxic reaction in 50% of mice by probit method. Format: functional.
Details: not given
`NC1CCCN(c2c(F)cc3c(=O)c(C(=O)O)cn(C4CC4)c3c2C(F)(F)F)C1` (stereo not given) displayed a No effect dose of 100 mg/kg.

Consider `NC1CCCN(c2cc3c(cc2F)c(=O)c(C(=O)O)cn3C2CC2)C1` (stereo not given), for which the No effect dose worked out at 100 mg/kg.

The test system of the next test is Pseudomonas aeruginosa. In words: Minimum inhibitory concentration (MIC) against gram negative bacteria Pseudomonas aeruginosa UI-18. The test is classed as functional. The settings on record: Pseudomonas aeruginosa; read-out: MIC. Put shortly: (§1)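 MICs were determined by standard broth microtitration against 11 Gram-positive and Gram-negative organisms, in µg/mL. Values come from duplicate or triplicate experiments and are accurate to ±50%.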
Turning to `NC1CCCN(c2c(F)cc3c(=O)c(C(=O)O)cn(C4CC4)c3c2C(F)(F)F)C1` (stereo not given), the MIC turned out to be 1.6 µg/mL (≈ 3.87 µM).

For `NC1CCCN(c2cc3c(cc2F)c(=O)c(C(=O)O)cn3C2CC2)C1` (stereo not given), the MIC came out at 0.8 µg/mL (≈ 2.32 µM).

For a further test, the system named is Klebsiella pneumoniae. In words: Minimum inhibitory concentration (MIC) against gram negative bacteria Klebsiella pneumoniae MGH-2. Format: functional. The following applies: Klebsiella pneumoniae; read-out: MIC. The method, boiled down: as §1
Turning to `NC1CCCN(c2c(F)cc3c(=O)c(C(=O)O)cn(C4CC4)c3c2C(F)(F)F)C1` (stereo not given), the MIC came out at 0.2 µg/mL (≈ 0.484 µM).

As to `NC1CCCN(c2cc3c(cc2F)c(=O)c(C(=O)O)cn3C2CC2)C1` (stereo not given), the MIC stood at 0.2 µg/mL (≈ 0.579 µM).

The next test relates to Streptococcus pyogenes. In words: Minimum inhibitory concentration (MIC) against gram positive bacteria Streptococcus pyogenes C-203. Format: functional. The following applies: Streptococcus pyogenes; read-out: MIC. The method, boiled down:
as §1
For the compound `NC1CCCN(c2c(F)cc3c(=O)c(C(=O)O)cn(C4CC4)c3c2C(F)(F)F)C1` (stereo not given), the MIC stood at 0.2 µg/mL (≈ 0.484 µM).

Regarding `NC1CCCN(c2cc3c(cc2F)c(=O)c(C(=O)O)cn3C2CC2)C1` (stereo not given), the minimum inhibitory concentration (MIC) stood at 0.1 µg/mL (≈ 0.29 µM).

For the next test, the species on record is Mus musculus. In words: Days of the first positive reaction in […] mice. Format: functional.
Details: not given
Put shortly: (§2)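 Phototoxic skin reaction test in depilated female CD-1 mice. A single oral dose (gavage) or subcutaneous dose was given, followed 1 h later by 3 h of UVA exposure (320–400 nm). The regimen was repeated for up to 4 consecutive days, with initial doses of 30, 100 and 300 mg/kg. PTD50 was derived by the probit method. The first day of positive reaction and the no-effect dose were taken from the raw data.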
Take `NC1CCCN(c2c(F)cc3c(=O)c(C(=O)O)cn(C4CC4)c3c2C(F)(F)F)C1` (stereo not given): the “Day of first positve reaction” value was determined as 0.

For the compound `NC1CCCN(c2cc3c(cc2F)c(=O)c(C(=O)O)cn3C2CC2)C1` (stereo not given), the “Day of first positve reaction” value was determined as 0.

The test system of the next test is Escherichia coli. In words: In vivo efficacy in mouse protection test in Escherichia coli Vogel administered by subcutaneous injection. Format: functional. The settings on record: Escherichia coli, sc; read-out: PD50. The method, boiled down:
(§3)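 Acute lethal systemic infections in female Charles River CD-1 mice. A single dose was given at challenge, orally by gavage or by subcutaneous injection. PD50 (median protective dose, mg/kg) was determined.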
For the compound `NC1CCCN(c2c(F)cc3c(=O)c(C(=O)O)cn(C4CC4)c3c2C(F)(F)F)C1` (stereo not given), the ED50 is 3.2 mg/kg.

Take `NC1CCCN(c2cc3c(cc2F)c(=O)c(C(=O)O)cn3C2CC2)C1` (stereo not given): the ED50 came out at 1.4 mg/kg.

For a further test, the system named is Escherichia coli. In words: In vivo efficacy in mouse protection test in Escherichia coli Vogel dose administered orally by gavage. The test is classed as functional. The settings on record: Escherichia coli, po; read-out: PD50. The method, boiled down: as §3
In the case of `NC1CCCN(c2c(F)cc3c(=O)c(C(=O)O)cn(C4CC4)c3c2C(F)(F)F)C1` (stereo not given), the ED50 came to 11.8 mg/kg.

For `NC1CCCN(c2cc3c(cc2F)c(=O)c(C(=O)O)cn3C2CC2)C1` (stereo not given), the ED50 is 15 mg/kg.

A further test deals with Escherichia coli. In words: Minimum inhibitory concentration (MIC) against gram negative bacteria Escherichia coli Vogel. The test is classed as functional. The following applies: Escherichia coli; read-out: MIC. The method, boiled down:
as §1
For the compound `NC1CCCN(c2c(F)cc3c(=O)c(C(=O)O)cn(C4CC4)c3c2C(F)(F)F)C1` (stereo not given), the minimum inhibitory concentration (MIC) amounted to 0.1 µg/mL (≈ 0.242 µM).

For the compound `NC1CCCN(c2cc3c(cc2F)c(=O)c(C(=O)O)cn3C2CC2)C1` (stereo not given), the MIC was found to be 0.1 µg/mL (≈ 0.29 µM).

Another test has as its system Staphylococcus aureus. In words: Minimum inhibitory concentration (MIC) against gram positive bacteria Staphylococcus aureus UC-76. Format: functional. The following applies: Staphylococcus aureus; read-out: MIC. The method, boiled down: as §1
`NC1CCCN(c2c(F)cc3c(=O)c(C(=O)O)cn(C4CC4)c3c2C(F)(F)F)C1` (stereo not given): the minimal inhibitory concentration (MIC) amounted to 0.025 µg/mL (≈ 0.0605 µM).

On to `NC1CCCN(c2cc3c(cc2F)c(=O)c(C(=O)O)cn3C2CC2)C1` (stereo not given), for which the MIC is 0.05 µg/mL (≈ 0.145 µM).

System in a further test: not listed separately
In words: Minimum inhibitory concentration (MIC) against gram negative bacteria Prot. rettgeri M-1771. The settings on record: Providencia rettgeri; read-out: MIC. Format: functional, Providencia rettgeri. Put shortly: as §1
On to `NC1CCCN(c2c(F)cc3c(=O)c(C(=O)O)cn(C4CC4)c3c2C(F)(F)F)C1` (stereo not given), for which the minimal inhibitory concentration (MIC) came to 0.4 µg/mL (≈ 0.968 µM).

For the compound `NC1CCCN(c2cc3c(cc2F)c(=O)c(C(=O)O)cn3C2CC2)C1` (stereo not given), the minimal inhibitory concentration (MIC) was found to be 0.8 µg/mL (≈ 2.32 µM).

A further test relates to Mus musculus. In words: Maximum tolerance dose was measured for phototoxic skin reaction by po administration. The test is classed as functional.
Details: not given
For the compound `NC1CCCN(c2c(F)cc3c(=O)c(C(=O)O)cn(C4CC4)c3c2C(F)(F)F)C1` (stereo not given), the MTD came to 100 mg/kg.

In the case of `NC1CCCN(c2cc3c(cc2F)c(=O)c(C(=O)O)cn3C2CC2)C1` (stereo not given), the MTD came to 100 mg/kg.

A further test relates to Enterococcus faecalis. In words: Minimum inhibitory concentration (MIC) against gram positive bacteria Streptococcus faecalis MGH-2. The following applies: Enterococcus faecalis; read-out: MIC. Format: functional. The method, boiled down:
as §1
`NC1CCCN(c2c(F)cc3c(=O)c(C(=O)O)cn(C4CC4)c3c2C(F)(F)F)C1` (stereo not given): the minimal inhibitory concentration (MIC) came out at 0.2 µg/mL (≈ 0.484 µM).

Consider `NC1CCCN(c2cc3c(cc2F)c(=O)c(C(=O)O)cn3C2CC2)C1` (stereo not given), for which the MIC was determined as 0.2 µg/mL (≈ 0.579 µM).

Another test concerns Staphylococcus aureus. In words: Minimum inhibitory concentration (MIC) against gram positive bacteria Staphylococcus aureus H-228. Format: functional. The settings on record: Staphylococcus aureus; read-out: MIC. Put shortly: as §1
For the compound `NC1CCCN(c2c(F)cc3c(=O)c(C(=O)O)cn(C4CC4)c3c2C(F)(F)F)C1` (stereo not given), the MIC amounted to 0.2 µg/mL (≈ 0.484 µM).

In the case of `NC1CCCN(c2cc3c(cc2F)c(=O)c(C(=O)O)cn3C2CC2)C1` (stereo not given), the MIC turned out to be 0.8 µg/mL (≈ 2.32 µM).

The test system of a further test is Streptococcus pyogenes. In words: In vivo efficacy (orally) against Streptococcus pyogenes C-203 in mouse protection test. The test is classed as functional. The following applies: Streptococcus pyogenes, po; read-out: PD50. Put shortly: as §3
As to `NC1CCCN(c2c(F)cc3c(=O)c(C(=O)O)cn(C4CC4)c3c2C(F)(F)F)C1` (stereo not given), the ED50 was found to be 35 mg/kg.

In the case of `NC1CCCN(c2cc3c(cc2F)c(=O)c(C(=O)O)cn3C2CC2)C1` (stereo not given), the ED50 was over 50 mg/kg.

In a further test the test system is Streptococcus pyogenes. In words: In vivo efficacy (s.c.) against Streptococcus pyogenes C-203 in mouse protection test. Format: functional. The following applies: Streptococcus pyogenes, sc; read-out: PD50. The method, boiled down:
as §3
For the compound `NC1CCCN(c2c(F)cc3c(=O)c(C(=O)O)cn(C4CC4)c3c2C(F)(F)F)C1` (stereo not given), the ED50 is 12 mg/kg.

For `NC1CCCN(c2cc3c(cc2F)c(=O)c(C(=O)O)cn3C2CC2)C1` (stereo not given), the ED50 was found to be 8 mg/kg.

The species named for another test is Mus musculus. In words: Dose required to induce phototoxic reaction in 50% of mice by probit method at different dosage forms. Format: functional.
Details: not given
With `NC1CCCN(c2c(F)cc3c(=O)c(C(=O)O)cn(C4CC4)c3c2C(F)(F)F)C1` (stereo not given), the PTD50 is over 100 mg/kg.

The compound `NC1CCCN(c2cc3c(cc2F)c(=O)c(C(=O)O)cn3C2CC2)C1` (stereo not given) showed a PTD50 of over 100 mg/kg.

In the next test the test system is Enterobacter cloacae. In words: Minimum inhibitory concentration (MIC) against gram negative bacteria Enterobacter cloacae MA-2646. Format: functional.
Details: not given
`NC1CCCN(c2c(F)cc3c(=O)c(C(=O)O)cn(C4CC4)c3c2C(F)(F)F)C1` (stereo not given) displayed a minimum inhibitory concentration (MIC) of 0.1 µg/mL (≈ 0.242 µM).

Consider `NC1CCCN(c2cc3c(cc2F)c(=O)c(C(=O)O)cn3C2CC2)C1` (stereo not given), for which the minimum inhibitory concentration (MIC) worked out at 0.1 µg/mL (≈ 0.29 µM).

The species entered for a further test is Mus musculus. In words: Number of mice which show positive phototoxic reaction. The test is classed as functional.
Details: not given
Put shortly: as §2
`NC1CCCN(c2c(F)cc3c(=O)c(C(=O)O)cn(C4CC4)c3c2C(F)(F)F)C1` (stereo not given) had a No. of pos rxns of 0.

As to `NC1CCCN(c2cc3c(cc2F)c(=O)c(C(=O)O)cn3C2CC2)C1` (stereo not given), the No. of pos rxns came out at 0.

In the next test the test system is Escherichia coli. In words: Minimum inhibitory concentration (MIC) against gram negative bacteria Escherichia coli H-560. The test is classed as functional. The settings on record: Escherichia coli; read-out: MIC. The method, boiled down:
as §1
On to `NC1CCCN(c2c(F)cc3c(=O)c(C(=O)O)cn(C4CC4)c3c2C(F)(F)F)C1` (stereo not given), for which the MIC amounted to 0.1 µg/mL (≈ 0.242 µM).

In the case of `NC1CCCN(c2cc3c(cc2F)c(=O)c(C(=O)O)cn3C2CC2)C1` (stereo not given), the MIC is 0.1 µg/mL (≈ 0.29 µM).

The subject of a further test is Streptococcus pneumoniae. In words: Minimum inhibitory concentration (MIC) against gram positive bacteria Streptococcus pneumoniae SV-1. The following applies: Streptococcus pneumoniae; read-out: MIC. The test is classed as functional. The method, boiled down: as §1
Regarding `NC1CCCN(c2c(F)cc3c(=O)c(C(=O)O)cn(C4CC4)c3c2C(F)(F)F)C1` (stereo not given), the MIC came out at 0.2 µg/mL (≈ 0.484 µM).

In the case of `NC1CCCN(c2cc3c(cc2F)c(=O)c(C(=O)O)cn3C2CC2)C1` (stereo not given), the minimum inhibitory concentration (MIC) was 0.2 µg/mL (≈ 0.579 µM).
